Screens as filed in PubChem.
MT stabilizer: stabilizes microtubules in HeLa cells; AID 2205; HeLa tubulin immunostaining HCS, 24 h; share of cells brighter than vehicle mean+2SD; % tubulin-high responders, % at 10 µM; actives 0.83% (n = 200,000);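 active means plate Z-score above 3 for both tubulin-high and condensed-nucleus cell shares, with cell loss under 80%, at 10 µM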;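 further: anti alpha tubulin signal scored within the nucleus-defined area of each cell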
WT yeast gro inh: growth inhibition of WT yeast, mitochondrial fusion screen | mitochondrial fusion phenotypic screen, WT strain | inhibition, % at 10 µM | actives 2.1% (n = 190,000); in the data active means inhibition above about 58%; tested in S. cerevisiae
Cl transport mod: modulators of human KCC2 chloride dependent transport; Q9H2X9; KCC2 cells, thallium flux FluoZin-2 fluorescence; B-score of Tl+ flux slope (higher = more flux/activation; lower = inhibition) at 10 µM; actives 2.2% (n = 190,000);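 active means thallium flux slope and its plate-corrected score both differing from the plate sample mean at a set confidence after two filtering rounds, in either direction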;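 further: slope of fluorescence scaled to starting intensity during 10 to 20 s after thallium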
Pf gamet viab: kills late stage P. falciparum gametocytes | P. falciparum stage V gametocytes, ATP luminescence, 24 h | inhibition, % at 10.9 µM | actives 0.065% (n = 150,000) | AID 743093;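 active means inhibition above the mean plus 3 SD of compounds within the control limits, set per campaign, cut at about 38% in these data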;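 further: 0% = DMSO wells and 100% = medium only without gametocytes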
bCat nuc transl: modulators of beta-catenin nuclear translocation; HeLa beta-catenin nuclear translocation, immunofluorescence imaging; nuclear translocation activity, % at 5 µM; actives 0.3% (n = 190,000);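 active means nuclear translocation activity above 50% at 5 µM, with a well cell count of 50 or more; inconclusive means wells under 50 cells across six images, flagged as toxic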;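 further: per-cell ratio of nuclear to cytoplasmic median beta-catenin stain intensity; plate controls were DMSO negative control for no effect and GSK-3 inhibitor IX positive control for full effect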
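Test system: human HeLa cells, native beta-catenin. Compound dosing: 5 µM primary single dose, 0.1% DMSO, 0.02–20 µM confirmation series. Incubation: compound exposure 24 h at 37°C. Detection: beta-catenin immunostaining with DAPI counterstain, 20x imaging, 6 fields/well. Read-out basis: Nuclear/cytoplasmic beta-catenin signal ratio, % activation.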
KCC2 secondary: KCC2 (human) modulation, secondary assay | shares compounds with Cl transport mod | HEK293-KCC2, thallium flux, FluoZin2 fluorescence; hits give high values | normalised thallium flux (F/F0 slope) at 10 µM | actives 15% (n = 3,700) | AID 1713;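 active means thallium flux slope above the same plate's solvent-only control mean plus 3 SD; inconclusive means the two replicate wells disagree; inactive means no significant difference from solvent-only control wells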
KCC2 bumet counter: thallium flux despite bumetanide block in KCC2 cells, secondary assay 3. actives 49% (n = 3,700). normalized thallium flux at 10 µM. shares compounds with Cl transport mod. HEK293-KCC2 + bumetanide/ouabain, thallium flux FluoZin2; hits give high values;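 active means thallium entry rate above the same plate's blocked-transporter control wells by more than 3 SD; inconclusive means the two repeat wells disagree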;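 further: raw slope of fluorescence over initial fluorescence between 10 and 20 s after thallium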
KCC2 secondary2: KCC2 (human) modulation, second secondary assay. normalized thallium flux at 10 µM. shares compounds with Cl transport mod. AID 1715. HEK293-KCC2, thallium flux FluoZin2 fluorescence; actives lie on both sides; F/F0 rise rate, 10–20 s post-thallium. actives 23% (n = 3,700);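 active means thallium flux slope more than 3 SD above or below the plate's solvent-only control mean, mostly below; inconclusive means the two repeat wells disagreed; inactive means no significant shift from solvent-only controls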;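 further: raw slope with 0.1% DMSO as baseline and bumetanide as block control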
HEK293 Tl flux: parental HEK flux effect, counter-screen; HEK293 parental cells, thallium flux FluoZin2, ouabain; baseline-ratio fluorescence slope, 10–20 s after thallium; shares compounds with Cl transport mod; thallium flux rate (normalised fluorescence) at 10 µM; actives 46% (n = 3,700);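 active means thallium flux rate significantly above the same plate's solvent-only control wells, beyond their mean plus 3 SD; inconclusive means the two replicate wells gave conflicting results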
KCC2 ouabain: KCC2 (human) modulation, ouabain retest. shares compounds with Cl transport mod. HEK293-KCC2, thallium flux FluoZin2 fluorescence; bidirectional: low = inhibitor, high = activator. raw Tl+ flux slope (below DMSO = inhibition, above = activation) at 10 µM. actives 48% (n = 3,700). AID 1717;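 active means thallium flux slope beyond 3 SD from same-plate DMSO control mean in most replicates, usually higher, sometimes lower; inconclusive means repeat tests gave conflicting results; inactive means no significant difference from controls in most replicates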;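 further: slope of initial-normalized fluorescence between seconds 10 and 20 after thallium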
HEK293 Tl flux2: parental HEK flux effect, counter-screen 2. shares compounds with Cl transport mod. HEK293 parental, thallium flux FluoZin-2 fluorescence slope. thallium flux slope at 10 µM. actives 33% (n = 3,700);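 active means thallium flux slope above the same plate's solvent-control mean plus 3 SD in both duplicate wells; inconclusive means duplicate wells that disagreed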;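 further: run without ouabain in cells lacking the KCC2 cotransporter; slope of fluorescence scaled to its starting value between 10 and 20 s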
Starred values were filed as active, the others as inactive. Only some compounds are listed: those with a hit (about 4% of all), similar ones and a draw of the others.

For CCC(c1nnnn1Cc1cccs1)N1CCN(c2nc3ccccc3s2)CC1 (stereo not given) the results were MT stabilizer 5, WT yeast gro inh 49, Cl transport mod -4*, Pf gamet viab -3, bCat nuc transl 0, KCC2 secondary 0.0069, KCC2 bumet counter 0.0041, KCC2 secondary2 inconclusive, HEK293 Tl flux 0.0063*, KCC2 ouabain 0.014* and HEK293 Tl flux2 0.011.
Cc1ccc(S(=O)(=O)Nc2ccccc2C(N)=O)cc1 was read as MT stabilizer 3, WT yeast gro inh 8, Cl transport mod -1.1 and bCat nuc transl -2.
`CC(C1CC2CCC1C2)n1c(-c2cccs2)n[nH]c1=S` (stereo not given) gave Cl transport mod 72*, Pf gamet viab 7, bCat nuc transl -1, KCC2 secondary 0.019, KCC2 bumet counter 0.082*, KCC2 secondary2 0.042*, HEK293 Tl flux 0.034*, KCC2 ouabain 0.041* and HEK293 Tl flux2 0.032*.
For O=c1[nH]c2cc3c(cc2cc1CN(Cc1nnnn1CC1CCCO1)C1CCCC1)OCO3 (stereo not given) the results were MT stabilizer 2, WT yeast gro inh 0, Cl transport mod -1.3, Pf gamet viab -26 and bCat nuc transl -3.
C(=N\NC1=Nc2cccc3cccc1c23)/c1cccnc1 was read as MT stabilizer 3, WT yeast gro inh 10, Cl transport mod -3.8*, Pf gamet viab 7, bCat nuc transl -2, KCC2 secondary 0.0065, KCC2 bumet counter inconclusive, KCC2 secondary2 0.029, HEK293 Tl flux 0.0071, KCC2 ouabain 0.016* and HEK293 Tl flux2 0.01.
COc1ccccc1NC(=O)COC(=O)/C=C/c1ccc2c(c1)OCO2 was read as MT stabilizer 2, WT yeast gro inh -4, Cl transport mod -0.9, Pf gamet viab 3 and bCat nuc transl 1.
S=c1[nH]nc(-c2ccc(Br)cc2)n1Cc1ccco1 was read as MT stabilizer 4, WT yeast gro inh 22, Pf gamet viab -19, bCat nuc transl -5, KCC2 secondary 0.0065, KCC2 bumet counter 0.016*, KCC2 secondary2 0.029, HEK293 Tl flux 0.015*, KCC2 ouabain inconclusive and HEK293 Tl flux2 0.014*.
Screening CC(C)CNC(=S)NC(=O)c1ccc(Cl)cc1Cl returned MT stabilizer 4, WT yeast gro inh 1, Cl transport mod 39*, Pf gamet viab 12 and bCat nuc transl 1.
For Cc1cc(Cl)cc(Cl)c1OCCOc1cccc2cccnc12 the results were MT stabilizer 2, Cl transport mod -7*, Pf gamet viab -2, KCC2 secondary 0.0057, KCC2 bumet counter 0.0045, KCC2 secondary2 0.029, HEK293 Tl flux 0.0081, KCC2 ouabain 0.018 and HEK293 Tl flux2 0.011.
CCOC(=O)Cn1c(=S)[nH]c2c(oc3ccc(Cl)cc32)c1=O was read as MT stabilizer 1, WT yeast gro inh -5, Pf gamet viab 8, bCat nuc transl 0, KCC2 secondary 0.022*, KCC2 bumet counter 0.041*, KCC2 secondary2 0.033, HEK293 Tl flux 0.02*, KCC2 ouabain 0.04* and HEK293 Tl flux2 0.014*.
`S=C(Nc1ccc2[nH]ccc2c1)NC1CCCCC1` gave Pf gamet viab -16 and bCat nuc transl -1.
`COc1ccc(NC(=S)NNC(=O)Cn2nc(C(F)F)cc2C(F)F)cc1` gave MT stabilizer 6, WT yeast gro inh -13, Cl transport mod 1.2, Pf gamet viab 8 and bCat nuc transl -2.
For O=C(/C=C/c1cccc([N+](=O)[O-])c1)Nc1cccc(NC(=O)c2cccs2)c1 the results were MT stabilizer 3, WT yeast gro inh -1, Cl transport mod -4.6*, Pf gamet viab 14, bCat nuc transl -4, KCC2 secondary 0.0071, KCC2 bumet counter inconclusive, KCC2 secondary2 0.025*, HEK293 Tl flux 0.0072, KCC2 ouabain 0.015* and HEK293 Tl flux2 0.01.
Screening COc1ccc(Cl)cc1NC(=O)CN(C)CC(=O)NC(C)c1ccccc1 (stereo not given) returned MT stabilizer 4, WT yeast gro inh -2, Cl transport mod -1.1, Pf gamet viab 15 and bCat nuc transl 0.
O=C(NC1CCN(S(=O)(=O)c2cccc(F)c2)CC1)c1cccc(F)c1 was read as Pf gamet viab -6.
For CC(NC(=O)c1cc(COc2c(F)cccc2F)on1)c1cnn(-c2ccccc2)c1 (stereo not given) the results were MT stabilizer 3, WT yeast gro inh 17, Pf gamet viab 18 and bCat nuc transl 0.
CCOC(=O)c1[nH]c2ccccc2c1NC(=O)Nc1ccc(OC)cc1 was read as MT stabilizer 4, WT yeast gro inh -15, Pf gamet viab -21 and bCat nuc transl -2.
NC(=S)N=Nc1c(O)[nH]c2c(Br)cc(Br)cc12 was read as MT stabilizer 3, WT yeast gro inh 26, Cl transport mod 25*, Pf gamet viab -24, bCat nuc transl -1, KCC2 secondary 0.0075, KCC2 bumet counter 0.027*, KCC2 secondary2 0.04*, HEK293 Tl flux 0.018*, KCC2 ouabain 0.036* and HEK293 Tl flux2 0.017*.
`CC(C)CNC(=O)c1ccc(COc2ccc(Cl)cc2Cl)o1` gave MT stabilizer 2, WT yeast gro inh 5, Cl transport mod -4*, bCat nuc transl -3, KCC2 secondary 0.0054, KCC2 bumet counter 0.0049, KCC2 secondary2 0.023*, HEK293 Tl flux 0.0062, KCC2 ouabain 0.013* and HEK293 Tl flux2 0.0091.
For Cc1cc(C)cc(NC(=S)NCc2cccs2)c1 the results were MT stabilizer 5, WT yeast gro inh 37, Cl transport mod -0.0037, Pf gamet viab -46 and bCat nuc transl -1.
